# Measured values published in ChEMBL document CHEMBL2040803, “Synthesis and anticonvulsant activity of ethyl 1-(2-arylhydrazinecarboxamido)-2,2-dimethylcyclopropanecarboxylate derivatives” (Eur J Med Chem, 2012).
# Calls of active or inactive are those of the source.
# System: Mus musculus
# Assay: Neurotoxicity in Kunming mouse at 300 mg/kg, ip after 0.5 hr by rotorod test
# Type: toxicity, organism-based
# Parameters: dose 300 mg/kg, route intraperitoneal
# Settings: in vivo
# How it was run: (§1)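 Trained male Kunming mice were given ip doses of 30, 100 or 300 mg/kg, one to four per dose. They were placed on a 1 in. knurled rod rotating at 6 rpm, and examined at 0.5 h and 4.0 h. Neurotoxicity was inability to keep balance for at least 1 min in each of four trials. The value is the minimal dose giving toxicity in half or more of the mice.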
row,Structure (SMILES),Activity
1,CCOC(=O)C1(NC(=O)NNC(=O)c2ccccc2Br)CC1(C)C (configuration not stated),Non-toxic
2,CCOC(=O)C1(NC(=O)NNC(=O)c2ccc(N(C)C)cc2)CC1(C)C (configuration not stated),Non-toxic
3,CCOC(=O)C1(NC(=O)NNC(=O)c2ccc(Br)cc2)CC1(C)C (configuration not stated),Non-toxic
4,CCOC(=O)C1(NC(=O)NNC(=O)c2cc(OC)c(OC)c(OC)c2)CC1(C)C (configuration not stated),Toxic
5,CCOC(=O)C1(NC(=O)NNC(=O)c2ccccc2F)CC1(C)C (configuration not stated),Non-toxic
6,CCOC(=O)C1(NC(=O)NNC(=O)c2ccc(F)cc2)CC1(C)C (configuration not stated),Non-toxic

# System: Mus musculus
# Assay: Anticonvulsant activity in Kunming mouse assessed as protection against maximal electroshock-induced seizures at 30 mg/kg, ip measured after 0.5 hr
# Type: functional, organism-based
# Parameters: dose 30 mg/kg
# Settings: not given
# How it was run: (§2)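 Male Kunming mice (20 ± 2.0 g) were dosed ip at 30, 100 and 300 mg/kg as a suspension in 0.5% methylcellulose, one to four mice per dose. A 60-Hz, 50-mA current was applied through corneal electrodes for 0.25 s at 0.5 h and 4.0 h after dosing. Absence of hindlimb tonic extension counted as protection. The value is the minimal dose protecting half or more of the mice.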
row,Structure (SMILES),Activity
1,O=C1NC(=O)C(c2ccccc2)(c2ccccc2)N1 [PHENYTOIN],Active

# System: Mus musculus
# Assay: Anticonvulsant activity in Kunming mouse assessed as protection against maximal electroshock-induced seizures at 100 mg/kg, ip measured after 0.5 hr
# Type: functional, organism-based
# Parameters: dose 100 mg/kg
# Settings: not given
# How it was run: as §2
row,Structure (SMILES),Activity
1,CCOC(=O)C1(NC(=O)NNC(=O)c2ccc(Br)cc2)CC1(C)C (configuration not stated),Active
2,CCOC(=O)C1(NC(=O)NNC(=O)c2ccc(F)cc2)CC1(C)C (configuration not stated),Active

# System: Mus musculus
# Assay: Anticonvulsant activity in Kunming mouse assessed as protection against maximal electroshock-induced seizures at 100 mg/kg, ip measured after 4 hrs
# Type: functional, organism-based
# Parameters: dose 100 mg/kg
# Settings: not given
# How it was run: as §2
row,Structure (SMILES),Activity
1,CCOC(=O)C1(NC(=O)NNC(=O)c2cccs2)CC1(C)C (configuration not stated),Active

# System: Mus musculus
# Assay: Anticonvulsant activity in Kunming mouse assessed as protection against subcutaneous pentylenetetrazol-induced clonic seizures at 300 mg/kg, ip measured after 4 hrs
# Type: functional, organism-based
# Parameters: dose 300 mg/kg
# Settings: not given
# How it was run: (§3)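 Male Kunming mice (20 ± 2.0 g) received ip doses of 30, 100 or 300 mg/kg as a suspension in 0.5% methylcellulose, one to four mice per dose. Pentylenetetrazole in 0.9% saline was injected subcutaneously. Protection meant failure to show even a threshold seizure (a single clonic spasm lasting at least 5 s), read at 0.5 h and 4.0 h. Activity was scored as the minimal dose protecting half or more of the mice.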
row,Structure (SMILES),Activity
1,CCOC(=O)C1(NC(=O)NNC(=O)c2ccncc2)CC1(C)C (configuration not stated),inactive
2,CCOC(=O)C1(NC(=O)NNC(=O)c2ccco2)CC1(C)C (configuration not stated),inactive
3,CCOC(=O)C1(NC(=O)NNC(=O)c2cccs2)CC1(C)C (configuration not stated),Active
4,O=C1NC(=O)C(c2ccccc2)(c2ccccc2)N1 [PHENYTOIN],inactive
5,CCOC(=O)C1(NC(=O)NNC(=O)c2cccnc2)CC1(C)C (configuration not stated),Active
6,CCOC(=O)C1(NC(=O)NNC(=O)c2ccccc2Br)CC1(C)C (configuration not stated),Active
7,CCOC(=O)C1(NC(=O)NNC(=O)c2ccc(N(C)C)cc2)CC1(C)C (configuration not stated),inactive
8,CCOC(=O)C1(NC(=O)NNC(=O)c2ccc(Br)cc2)CC1(C)C (configuration not stated),inactive
9,CCOC(=O)C1(NC(=O)NNC(=O)c2cc(OC)c(OC)c(OC)c2)CC1(C)C (configuration not stated),inactive
10,CCOC(=O)C1(NC(=O)NNC(=O)c2ccccc2F)CC1(C)C (configuration not stated),inactive
11,CCOC(=O)C1(NC(=O)NNC(=O)c2ccc(F)cc2)CC1(C)C (configuration not stated),inactive

# System: Mus musculus
# Assay: Anticonvulsant activity in ip dosed Kunming mouse assessed as protection against subcutaneous pentylenetetrazol-induced clonic seizures
# Type: functional
# Settings: not given
row,Structure (SMILES),ED50 [mg/kg]
1,NC(=O)N1c2ccccc2C=Cc2ccccc21 [CARBAMAZEPINE],> 100
2,CCCC(CCC)C(=O)O [VALPROIC ACID],149
3,O=C1NC(=O)C(c2ccccc2)(c2ccccc2)N1 [PHENYTOIN],> 300
4,CCC1(c2ccccc2)C(=O)NC(=O)NC1=O [PHENOBARBITAL],13.2

# System: Mus musculus
# Assay: Anticonvulsant activity in Kunming mouse assessed as protection against maximal electroshock-induced seizures at 300 mg/kg, ip measured after 0.5 hr
# Type: functional, organism-based
# Parameters: dose 300 mg/kg
# Settings: not given
# How it was run: as §2
row,Structure (SMILES),Activity
1,CCOC(=O)C1(NC(=O)NNC(=O)c2ccncc2)CC1(C)C (configuration not stated),inactive
2,CCOC(=O)C1(NC(=O)NNC(=O)c2ccco2)CC1(C)C (configuration not stated),inactive
3,CCOC(=O)C1(NC(=O)NNC(=O)c2cccs2)CC1(C)C (configuration not stated),inactive
4,CCOC(=O)C1(NC(=O)NNC(=O)c2cccnc2)CC1(C)C (configuration not stated),inactive
5,CCOC(=O)C1(NC(=O)NNC(=O)c2ccccc2Br)CC1(C)C (configuration not stated),Active
6,CCOC(=O)C1(NC(=O)NNC(=O)c2ccc(N(C)C)cc2)CC1(C)C (configuration not stated),Active
7,CCOC(=O)C1(NC(=O)NNC(=O)c2cc(OC)c(OC)c(OC)c2)CC1(C)C (configuration not stated),Active
8,CCOC(=O)C1(NC(=O)NNC(=O)c2ccccc2F)CC1(C)C (configuration not stated),Active

# System: Mus musculus
# Assay: Anticonvulsant activity in ip dosed Kunming mouse assessed as protection against maximal electroshock-induced seizures
# Type: functional
# Settings: not given
row,Structure (SMILES),ED50 [mg/kg]
1,NC(=O)N1c2ccccc2C=Cc2ccccc21 [CARBAMAZEPINE],8.8
2,CCC1(c2ccccc2)C(=O)NC(=O)NC1=O [PHENOBARBITAL],21.8

# System: Mus musculus
# Assay: Neurotoxicity in Kunming mouse at 300 mg/kg, ip after 4 hrs by rotorod test
# Type: toxicity, organism-based
# Parameters: dose 300 mg/kg, route intraperitoneal
# Settings: in vivo
# How it was run: as §1
row,Structure (SMILES),Activity
1,CCOC(=O)C1(NC(=O)NNC(=O)c2ccncc2)CC1(C)C (configuration not stated),Toxic
2,CCOC(=O)C1(NC(=O)NNC(=O)c2ccco2)CC1(C)C (configuration not stated),Toxic
3,CCOC(=O)C1(NC(=O)NNC(=O)c2cccs2)CC1(C)C (configuration not stated),Toxic
4,CCOC(=O)C1(NC(=O)NNC(=O)c2cccnc2)CC1(C)C (configuration not stated),Toxic
5,CCOC(=O)C1(NC(=O)NNC(=O)c2ccccc2Br)CC1(C)C (configuration not stated),Non-toxic
6,CCOC(=O)C1(NC(=O)NNC(=O)c2ccc(N(C)C)cc2)CC1(C)C (configuration not stated),Toxic
7,CCOC(=O)C1(NC(=O)NNC(=O)c2ccc(Br)cc2)CC1(C)C (configuration not stated),Toxic
8,CCOC(=O)C1(NC(=O)NNC(=O)c2cc(OC)c(OC)c(OC)c2)CC1(C)C (configuration not stated),Non-toxic
9,CCOC(=O)C1(NC(=O)NNC(=O)c2ccccc2F)CC1(C)C (configuration not stated),Toxic
10,CCOC(=O)C1(NC(=O)NNC(=O)c2ccc(F)cc2)CC1(C)C (configuration not stated),Non-toxic

# System: Mus musculus
# Assay: Anticonvulsant activity in Kunming mouse assessed as protection against maximal electroshock-induced seizures at 300 mg/kg, ip measured after 4 hrs
# Type: functional, organism-based
# Parameters: dose 300 mg/kg
# Settings: not given
# How it was run: as §2
row,Structure (SMILES),Activity
1,CCOC(=O)C1(NC(=O)NNC(=O)c2ccncc2)CC1(C)C (configuration not stated),Active
2,CCOC(=O)C1(NC(=O)NNC(=O)c2ccco2)CC1(C)C (configuration not stated),Active
3,CCOC(=O)C1(NC(=O)NNC(=O)c2cccnc2)CC1(C)C (configuration not stated),inactive
4,CCOC(=O)C1(NC(=O)NNC(=O)c2ccc(N(C)C)cc2)CC1(C)C (configuration not stated),Active
5,CCOC(=O)C1(NC(=O)NNC(=O)c2ccc(Br)cc2)CC1(C)C (configuration not stated),inactive
6,CCOC(=O)C1(NC(=O)NNC(=O)c2cc(OC)c(OC)c(OC)c2)CC1(C)C (configuration not stated),Active
7,CCOC(=O)C1(NC(=O)NNC(=O)c2ccccc2F)CC1(C)C (configuration not stated),inactive
8,CCOC(=O)C1(NC(=O)NNC(=O)c2ccc(F)cc2)CC1(C)C (configuration not stated),Active

# System: Mus musculus
# Assay: Neurotoxicity in Kunming mouse at 100 mg/kg, ip after 0.5 hr by rotorod test
# Type: toxicity, organism-based
# Parameters: dose 100 mg/kg, route intraperitoneal
# Settings: in vivo
# How it was run: as §1
row,Structure (SMILES),Activity
1,CCOC(=O)C1(NC(=O)NNC(=O)c2ccncc2)CC1(C)C (configuration not stated),Toxic
2,CCOC(=O)C1(NC(=O)NNC(=O)c2ccco2)CC1(C)C (configuration not stated),Toxic
3,CCOC(=O)C1(NC(=O)NNC(=O)c2cccs2)CC1(C)C (configuration not stated),Toxic
4,O=C1NC(=O)C(c2ccccc2)(c2ccccc2)N1 [PHENYTOIN],Toxic
5,CCOC(=O)C1(NC(=O)NNC(=O)c2cccnc2)CC1(C)C (configuration not stated),Toxic

# System: Mus musculus
# Assay: Neurotoxicity in Kunming mouse at 100 mg/kg, ip after 4 hrs by rotorod test
# Type: toxicity, organism-based
# Parameters: dose 100 mg/kg, route intraperitoneal
# Settings: in vivo
# How it was run: as §1
row,Structure (SMILES),Activity
1,O=C1NC(=O)C(c2ccccc2)(c2ccccc2)N1 [PHENYTOIN],Toxic

# System: Mus musculus
# Assay: Anticonvulsant activity in Kunming mouse assessed as protection against maximal electroshock-induced seizures at 30 mg/kg, ip measured after 4 hrs
# Type: functional, organism-based
# Parameters: dose 30 mg/kg
# Settings: not given
# How it was run: as §2
row,Structure (SMILES),Activity
1,O=C1NC(=O)C(c2ccccc2)(c2ccccc2)N1 [PHENYTOIN],Active
2,CCOC(=O)C1(NC(=O)NNC(=O)c2ccccc2Br)CC1(C)C (configuration not stated),Active

# System: Mus musculus
# Assay: Anticonvulsant activity in Kunming mouse assessed as protection against subcutaneous pentylenetetrazol-induced clonic seizures at 300 mg/kg, ip measured after 0.5 hrs
# Type: functional, organism-based
# Parameters: dose 300 mg/kg
# Settings: not given
# How it was run: as §3
row,Structure (SMILES),Activity
1,CCOC(=O)C1(NC(=O)NNC(=O)c2ccncc2)CC1(C)C (configuration not stated),inactive
2,CCOC(=O)C1(NC(=O)NNC(=O)c2ccco2)CC1(C)C (configuration not stated),inactive
3,CCOC(=O)C1(NC(=O)NNC(=O)c2cccs2)CC1(C)C (configuration not stated),Active
4,O=C1NC(=O)C(c2ccccc2)(c2ccccc2)N1 [PHENYTOIN],inactive
5,CCOC(=O)C1(NC(=O)NNC(=O)c2cccnc2)CC1(C)C (configuration not stated),inactive
6,CCOC(=O)C1(NC(=O)NNC(=O)c2ccccc2Br)CC1(C)C (configuration not stated),Active
7,CCOC(=O)C1(NC(=O)NNC(=O)c2ccc(N(C)C)cc2)CC1(C)C (configuration not stated),inactive
8,CCOC(=O)C1(NC(=O)NNC(=O)c2ccc(Br)cc2)CC1(C)C (configuration not stated),inactive
9,CCOC(=O)C1(NC(=O)NNC(=O)c2cc(OC)c(OC)c(OC)c2)CC1(C)C (configuration not stated),inactive
10,CCOC(=O)C1(NC(=O)NNC(=O)c2ccccc2F)CC1(C)C (configuration not stated),inactive
11,CCOC(=O)C1(NC(=O)NNC(=O)c2ccc(F)cc2)CC1(C)C (configuration not stated),Active
